Calls of active or inactive are those of the source. The rule behind the calls is not given here.
System: Mus musculus
Experiment: In vivo inhibition of PAT1 in intestinal closed-loop CD-1 mouse model assessed as reduction in loop weight/length ratio in ileum measured for 30 mins
Type: functional
Method in brief: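 Mice (wild-type CD1 or homozygous F508del CF, 10-16 wk, both sexes) fasted 24 h with free access to 5% dextrose water. Under isoflurane at 36-38 °C, 2-3 ileal loops (2-3 cm) were tied off and injected with 100 µL PBS pH 7.4 containing 30 µM inhibitor, 10 µM tenapanor or 0.1% DMSO vehicle. Loops removed at 0 or 30 min in separate mice; length and weight measured for fluid absorption. One-way ANOVA with Newman-Keuls.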

SMILES	inhibition
CN1Cc2c(Cl)cc(Cl)cc2[C@H](c2cccc(S(=O)(=O)NCCOCCOCCNC(=O)NCCCCNC(=O)NCCOCCOCCNS(=O)(=O)c3cccc([C@@H]4CN(C)Cc5c(Cl)cc(Cl)cc54)c3)c2)C1	Active

Target: Solute carrier family 26 member 6 (Mus musculus) (UniProt Q8CIW6)
Sequence (Q8CIW6 whole entry, looked up): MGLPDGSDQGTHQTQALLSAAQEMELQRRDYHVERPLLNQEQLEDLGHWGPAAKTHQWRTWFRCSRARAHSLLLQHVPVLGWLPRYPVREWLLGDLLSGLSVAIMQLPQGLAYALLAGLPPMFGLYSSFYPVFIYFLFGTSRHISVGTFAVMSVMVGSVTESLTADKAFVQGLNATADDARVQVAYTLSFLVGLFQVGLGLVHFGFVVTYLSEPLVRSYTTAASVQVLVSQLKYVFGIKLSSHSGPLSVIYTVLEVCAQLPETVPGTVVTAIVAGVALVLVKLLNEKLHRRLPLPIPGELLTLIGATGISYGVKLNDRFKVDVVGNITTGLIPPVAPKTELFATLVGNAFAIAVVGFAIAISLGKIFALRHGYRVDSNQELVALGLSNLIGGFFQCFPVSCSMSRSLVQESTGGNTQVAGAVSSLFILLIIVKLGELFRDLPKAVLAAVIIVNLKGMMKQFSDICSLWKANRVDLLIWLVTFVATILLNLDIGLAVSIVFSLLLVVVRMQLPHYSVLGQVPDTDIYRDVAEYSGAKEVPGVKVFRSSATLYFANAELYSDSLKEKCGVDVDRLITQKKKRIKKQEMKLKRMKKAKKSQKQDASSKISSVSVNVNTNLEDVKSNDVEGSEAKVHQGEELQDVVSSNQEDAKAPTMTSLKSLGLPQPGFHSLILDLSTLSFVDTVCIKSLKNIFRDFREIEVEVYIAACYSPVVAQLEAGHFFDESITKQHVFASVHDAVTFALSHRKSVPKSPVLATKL
Experiment: Inhibition of SLC26A6 (unknown origin) expressed in rat FRT cells coexpressing YFP halide-sensing protein assessed as iodide-chloride exchange at 25 uM incubated for 2 sec by fluorescence quenching analysis relative to control

inhibition	SMILES
< 25%	CCOC(=O)c1nc(NCc2ccccc2OCC)c2c(C)noc2n1
< 25%	CCOC(=O)c1nc(NCc2cccc(Br)c2)c2c(-c3ccc(F)cc3)noc2n1

Target: Solute carrier family 26 member 6 (Mus musculus) (UniProt Q8CIW6)
Experiment: Inhibition of SLC26A6 (unknown origin) expressed in rat FRT cells coexpressing YFP halide-sensing protein assessed as iodide-chloride exchange incubated for 2 sec by fluorescence quenching analysis

SMILES	IC50
CCOC(=O)c1nc(NCc2ccc(OC(C)C)cc2)c2c(C)noc2n1	6500 nM
CCOC(=O)c1nc(NCc2ccc(F)cc2)c2c(CC)noc2n1	3200 nM
CCOC(=O)c1nc(NCc2ccc(Cl)cc2)c2c(CC)noc2n1	3400 nM
CCOC(=O)c1nc(NCCc2ccc(Cl)cc2)c2c(CC)noc2n1	5200 nM
CCOC(=O)c1nc(NCc2ccccc2OC)c2c(C)noc2n1	17200 nM
CCOC(=O)c1nc(NCc2cccnc2)c2c(-c3ccc(F)cc3)noc2n1	3400 nM
CCOC(=O)c1nc(NCc2ccc(SC)cc2)c2c(C)noc2n1	2600 nM
CCOC(=O)c1nc(NCc2cccc(OC)c2)c2c(C)noc2n1	4400 nM
CCOC(=O)c1nc(NCCc2ccccc2)c2c(CC)noc2n1	3200 nM
CCOC(=O)c1nc(NCc2ccccc2)c2c(CC)noc2n1	4300 nM
CCOC(=O)c1nc(Nc2ccccc2C)c2c(C)noc2n1	3700 nM
CCOC(=O)c1nc(NCc2ccc(C)cc2)c2c(CC)noc2n1	3800 nM
CCOC(=O)c1nc(NCc2cc(OC)ccc2OC)c2c(CC)noc2n1	3700 nM
CCOC(=O)c1nc(NCCc2ccccc2Cl)c2c(CC)noc2n1	5200 nM
CCOC(=O)c1nc(NCc2ccccc2F)c2c(CC)noc2n1	5200 nM
CCCOc1ccc(CNc2nc(C(=O)OCC)nc3onc(C)c23)cc1	5700 nM
CCOC(=O)c1nc(NCC(C)OC)c2c(-c3ccc(F)cc3)noc2n1 (stereo not drawn)	5100 nM

Second part, the compound after the results:

IC50	SMILES
1400 nM	CCOC(=O)c1nc(NCCc2ccco2)c2c(CC)noc2n1
2600 nM	CCOC(=O)c1nc(N2CCN(c3cccc(Cl)c3)CC2)c2c(C)noc2n1
1200 nM	CCOC(=O)c1nc(Nc2cccc(C)c2C)c2c(C)noc2n1
1100 nM	CCOC(=O)c1nc(NCc2cccc(C)c2)c2c(C)noc2n1
2300 nM	CCOC(=O)c1nc(NCCC(C)C)c2c(C)noc2n1
2200 nM	CCOC(=O)c1nc(NCc2cccc(F)c2)c2c(C)noc2n1
2000 nM	CCOC(=O)c1nc(NCc2ccc(OCC)cc2)c2c(C)noc2n1
1100 nM	CCOC(=O)c1nc(NCc2ccccc2Cl)c2c(C)noc2n1
1100 nM	CCOC(=O)c1nc(NCc2ccccc2F)c2c(C)noc2n1
1600 nM	CCOC(=O)c1nc(NCCc2cccs2)c2c(CC)noc2n1
1800 nM	CCOC(=O)c1nc(NCc2ccccc2)c2c(C)noc2n1
1500 nM	CCOC(=O)c1nc(NCc2cc(C)ccc2C)c2c(C)noc2n1
1800 nM	CCOC(=O)c1nc(NCCc2ccsc2)c2c(C)noc2n1
1100 nM	CCOC(=O)c1nc(NCc2cccc(Br)c2)c2c(C)noc2n1
2300 nM	CCOC(=O)c1nc(NCc2ccc(F)cc2)c2c(C)noc2n1
2500 nM	CCOC(=O)c1nc(NCc2cc(Br)ccc2OC)c2c(CC)noc2n1
1900 nM	CCOC(=O)c1nc(NCc2ccccc2OC)c2c(CC)noc2n1
2400 nM	CCOC(=O)c1nc(NCCc2ccco2)c2c(C)noc2n1

From ChEMBL document CHEMBL5329211, “Selective isoxazolopyrimidine PAT1 (SLC26A6) inhibitors for therapy of intestinal disorders” (RSC Med Chem, 2023)
